14-3-3 Bad PPI = inhibitors of 14-3-3 zeta/Bad binding, primary screen, biochemical, TR-FRET, bovine 14-3-3 zeta | 14-3-3 protein zeta/delta (Bos taurus), P63103 | TR-FRET 14-3-3zeta/Dy647-pBad peptide displacement, 1 h | inhibition, % at 21.7 µM | actives 0.71% (n = 220,000) | AID 781, 2007;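 active means inhibition above about 70%, limit read from the data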
eIF4E-4G inh = eIF4E–eIF4G protein interaction inhibitors, primary screen, biochemical, uHTS, TR-FRET, eIF4GI fragment | Eukaryotic translation initiation factor 4E (Mus musculus) + Eukaryotic translation … | TR-FRET eIF4E-eIF4GI(517-606) binding, 2 h | inhibition, % at 21.7 µM | actives 0.37% (n = 220,000);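 active means inhibition above about 30%, limit read from the data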
p97 ATPase inh = inhibitors of human p97 ATPase, primary screen, biochemical. Transitional endoplasmic reticulum ATPase (Homo sapiens), P55072. recombinant p97 ATPase, Kinase-Glo ATP luminescence, 3 h. inhibition, % at 8 µM. actives 0.42% (n = 220,000); in the data active means inhibition above about 15%
Biofilm kill mix = clotrimazole potentiators killing C. albicans biofilm, primary screen, 4-compound mixtures; C. albicans biofilm persisters + clotrimazole, fluorescence viability; primary screen in compound mixtures of four per well; inhibition, % at 7.6 µM; actives 0.02% (n = 120,000); AID 1242, 2008;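 active means inhibition above 30.3% in the primary screen of four-compound pools, then above 30% when the compound was retested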;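 further: compounds exposed to preformed 24 h biofilms for 48 h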
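System: C. albicans CAF4-2 wild-type biofilms; Medium: RPMI/MOPS medium, pH 7.0; Reagent: Clotrimazole, 50 µg/mL; Times: biofilm formation 24 h, compound exposure 48 h, 37 °C; Detection: 2-h Alamar Blue fluorescence, 535/590 nm excitation/emission; Evaluation: percent inhibition of biofilm viability.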
Hck-Nef inh = inhibitors of Nef-activated human Hck kinase, primary screen, biochemical, Z-Lyte FRET, 384-well, Hck-YEEI. Recombinant Hck-YEEI plus Nef, Z-Lyte FRET kinase assay. inhibition, % at 20 µM. actives 0.68% (n = 220,000). AID 463187, 2010;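 active means Hck-Nef kinase inhibition above about 50%, limit read from the data; inactive means inhibition below that limit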
PERK inh = block of dimerizer-induced PERK translation repression, primary screen, PERK inhibitor project, CHO PERK-DD cells, SEAP luminescence, HTS. Eukaryotic translation initiation factor 2-alpha kinase 3 (Homo sapiens), Q9NZJ5. CHO PERK-DD fusion, SEAP luminescence translation reporter. inhibition, % at 5.6 µM. actives 0.17% (n = 220,000);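 active means inhibition above the mean inhibition of all tested compounds plus 3 SD, set separately per screening campaign, cut at about 2.9% in these data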;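 further: PERK kinase domain activated by AP20187 dimerizer at 100 nM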
Hck-Nef confirm = retest of Hck:Nef kinase inhibitor hits, confirmation, biochemical, Z-Lyte FRET, 384-well, p-Tyr peptide counterscreen; AID 463188, 2010; shares compounds with Hck-Nef inh; actives 28% (n = 1,300); Recombinant Hck-YEEI:Nef, Z-Lyte FRET kinase assay; calls only at 10 µM;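 active means average inhibition of at least 50%, with Z-scores no higher than 3 in both the phospho-tyrosine peptide and fluorescence counterscreens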
Large screens that a line does not name were inactive (follow-up assays come after a bar, where shown); [ ] = dose if it differs, or a comment. Most compounds without a hit are left out; they make up all but 2.2% or so of the library.

CCN(CC)CCNC(=O)C(=O)NCC1OCCN1C(=O)c1ccc2c(c1)OCO2 (stereo not drawn)	none
COCCCNCCCCOc1c(Cl)cc(C)cc1Br	14-3-3 Bad PPI 79 (no result: Biofilm kill mix)
COc1ccc(N2C3=C(C(=O)CC(C)(C)C3)C(c3ccccc3OC)C3=C2CC(C)(C)CC3=O)cc1	Hck-Nef inh 74 | Hck-Nef confirm inactive
C=CCc1ccccc1OCCCCN1CCCC1	14-3-3 Bad PPI 79 (no result: Biofilm kill mix)
CC(C)(C)c1oc(C(=O)O)cc1CN1CCOCC1	none
COC(=O)C1=C(C)NC2=C(C(=O)c3ccccc32)C1c1cccc(OC)c1 (stereo not drawn)	none
O=C(Nc1cccc(Cl)c1)c1cccc(Oc2ccc([N+](=O)[O-])cc2Cl)c1	none
CC1=NN(c2cccc(C(=O)O)c2)C(=O)/C1=C\C=C/c1ccccc1	Hck-Nef inh 59 | Hck-Nef confirm inactive
C#CCN1C(=O)C(O)(CC(=O)c2ccc(OC)c(OC)c2)c2ccccc21 (stereo not drawn)	eIF4E-4G inh 97 (no result: Biofilm kill mix)
COc1ccc(C(=O)Nc2cccc(-c3cc4ccccc4oc3=O)c2)cc1[N+](=O)[O-]	14-3-3 Bad PPI 75.2[fluorescence artefact?], Hck-Nef inh 96.3 | Hck-Nef confirm active
Cc1ccc(S(=O)(=O)Nc2c(C)n(C)n(-c3ccccc3)c2=O)cc1C(=O)OC(C)C(=O)N(C)c1ccccc1 (stereo not drawn)	none
O=C(NCCN1CCCCC1)c1ccc(Oc2cc(Cl)cc(Cl)c2)o1	none
CCCN1C(=O)c2cc(C(=O)NC3CCCCCC3)ccc2C1O (stereo not drawn)	none (no result: Biofilm kill mix)
Cc1nc2ccc3nc(NC(=O)c4ccc5c(c4)OCCO5)sc3c2s1	Hck-Nef inh 87.0 (no result: 14-3-3 Bad PPI, eIF4E-4G inh, Biofilm kill mix) | Hck-Nef confirm active
CC1=CC2=NC(=O)CC(C)(C(=O)N(CC(=O)NC(C)(C)C)C3CCCC3)N2C=C1 (stereo not drawn)	none (no result: Biofilm kill mix)
CCSC1=NCCN1C(=O)C(C)(C)Oc1ccc(Cl)cc1	none
CCN(CC)S(=O)(=O)c1cc(NC(=O)C(C)OC(=O)c2[nH]c(C)c(C(C)=O)c2C)ccc1C (stereo not drawn)	none
O=C1C=CC(O)(c2cc(=O)c3c(O)cc(O)cc3o2)C=C1	Hck-Nef inh 52.9 | Hck-Nef confirm inactive
CC(=O)Nc1ccc(S(=O)(=O)N2CCN(Cc3ccccn3)CC2)cc1	14-3-3 Bad PPI 71 (no result: Biofilm kill mix)
Cc1csc(NC(=O)C2CCCN(S(=O)(=O)c3cccnc3)C2)n1 (stereo not drawn)	none (no result: Biofilm kill mix)
Cn1cc(CCNC(=O)CC2C(=O)NCCN2CC(c2ccccc2)c2ccccc2)cn1 (stereo not drawn)	none
S=C(NCCCN1CCOCC1)NCCCN1CCOCC1	none
Cc1cc(NC(=O)CSc2ncnc3sc(C)c(C)c23)no1	none
COc1cc([N+](=O)[O-])cc(/C=N/NC(=O)C(C)Nc2ccccc2C)c1O (stereo not drawn)	Hck-Nef inh 101.3 | Hck-Nef confirm active
COC(=O)Cc1[nH]n(-c2nc3ccccc3s2)c(=O)c1C(C)=Nc1ccc(Cl)cc1	Hck-Nef inh 64 | Hck-Nef confirm inactive
Cc1cc(Oc2cc(N)cc([N+](=O)[O-])c2)ccc1Cl	none
C=CCN1C=C2C(=O)C(C)(OC(=O)CCC(=O)OC)C(=O)C(Br)=C2C=C1c1ccc(OC)cc1 (stereo not drawn)	none (no result: p97 ATPase inh, PERK inh)
O=C(COc1ccc(/C=N/NC(=O)c2cc3ccccc3o2)cc1Cl)Nc1ccccc1	14-3-3 Bad PPI 79.0, Hck-Nef inh 85.7 (no result: Biofilm kill mix) | Hck-Nef confirm active
COc1cc([N+](=O)[O-])ccc1-c1ccc(/C=N/NC(=O)c2ccccc2O)o1	14-3-3 Bad PPI 89, Hck-Nef inh 74 | Hck-Nef confirm inactive
CCC(C(=O)NNC(=O)c1cnccn1)c1ccccc1 (stereo not drawn)	none
COC(=O)CCCC1=CC2=CC(=O)C(C)(OC(=O)c3cccs3)C(=O)C2=CN1Cc1ccc2c(c1)OCO2 (stereo not drawn)	Hck-Nef inh 53 (no result: p97 ATPase inh, PERK inh) | Hck-Nef confirm inactive
O=C(O)c1ccc(-n2cccc2/C=N\NC(=O)c2cc3cc(Br)ccc3o2)cc1	14-3-3 Bad PPI 79.7, Hck-Nef inh 53.9 | Hck-Nef confirm inactive
COc1ccc(-c2nnc(SCC(=O)Nc3sc4c(c3C#N)CCCC4)n2-c2ccccc2)cc1	Hck-Nef inh 96 | Hck-Nef confirm active
C/C(=N\NC(=O)C1COc2ccccc2O1)c1ccc(Cl)s1 (stereo not drawn)	none
CC(C)(C)NC(=S)NC1CC1	none
CC(C)C(=O)Nc1ccnc(-c2cccnc2)n1	none (no result: Biofilm kill mix)
CCn1cc(CNC(=O)c2cc(COc3ccc(F)cc3F)on2)cn1	none
CC(C)C(Nc1ncnc2c1oc1ccccc12)C(=O)O (stereo not drawn)	none
CCOc1cc(N2CCOCC2)c(OCC)cc1NC(=O)CCS(=O)(=O)c1ccc(Cl)cc1	none (no result: Biofilm kill mix)
Cc1nnc(SCC(=O)N2c3ccccc3CC2C)[nH]c1=O (stereo not drawn)	none
CC(C)[C@H](CO)Nc1nc(Nc2ccc(Cl)c(C(=O)O)c2)c2ncn(C(C)C)c2n1	Hck-Nef inh 65 (no result: p97 ATPase inh, PERK inh) | Hck-Nef confirm active
COC(=O)C(C(=O)OC)C(c1ccccc1)C(C(=O)c1ccccc1)[N+](=O)[O-] (stereo not drawn)	none
COc1ccc(/C=N/N2C(=O)CSC2=S)cc1	none (no result: Biofilm kill mix)
CC(=O)C1=C(C)NC(SCc2ccc(C#N)cc2)=C(C#N)C1c1ccco1 (stereo not drawn)	eIF4E-4G inh 43.8[fluorescence artefact?]
Cc1cc(C=C2C(=O)c3ccccc3C2=O)c(C)n1-c1cccc(C(=O)O)c1	Hck-Nef inh 74 | Hck-Nef confirm active
COCCNC(=O)C(c1ccc(F)cc1)N(C(=O)CCC(=O)Nc1nccs1)c1ccc(C)cc1 (stereo not drawn)	none
O=C(/C=C/N1CCOCC1)c1ccc(-c2ccccc2)cc1	Hck-Nef inh 66 (no result: Biofilm kill mix) | Hck-Nef confirm inactive
CC(NC(=O)Nc1nnc(C(F)(F)F)s1)N1C(=O)C2C3C=CC(C3)C2C1=O (stereo not drawn)	14-3-3 Bad PPI 78.6 (no result: Biofilm kill mix)
C(=C\c1ccco1)/c1ccc2ccccc2n1	Hck-Nef inh 53.7 | Hck-Nef confirm inactive
CCCc1cc(NCCCO)n2c(nc3ccccc32)c1C#N	Hck-Nef inh 194

Source: PubChem
